What was measured:
[1] = system: EC68, EC46 and PANC-1 cells; experiment: Cell growth MTT assay; assay type: cell-based, human; settings: in vitro studies, Fig. 1, MTT 48 h
Outline: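 PANC-1 and primary patient-derived pancreatic cancer lines EC46 and EC68 were grown in DMEM/F-12K (1:1) with 10% FBS at 37 °C and 5% CO2. Cells were seeded at 5000/well and attached overnight. They were then exposed for 48 h to the test compound at various concentrations or to EtOH solvent control. Viability was read by MTT, and curves were fitted by nonlinear regression.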

[2] = Tissue distribution and pharmacokinetic study; assay type: in vivo; settings: single 1 mg/kg, NSG mice
Outline: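 Female NSG mice (4–10 weeks) received a single 1 mg/kg dose, either i.v. in 10% EtOH/5% Tween-80/85% saline or i.p. in DMSO; 3 mice per time point. Plasma and tissues were collected at 10 min and 1, 3, 8, 24 and 48 h. Tissues were homogenised in PBS, proteins precipitated in acetonitrile/methanol with harmine internal standard, and samples quantified by positive-ESI MRM LC-MS/MS against matrix calibration curves. PK parameters came from noncompartmental analysis.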

[3] = system: orthotopic pancreatic PDX tumor; experiment: TUNEL staining of PDX tumors; assay type: in vivo, NSG mice; settings: PDX tumors at euthanasia, 0.25 mg/kg i.p. every other day, vs vehicle
Outline: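 Orthotopic PDX mice received test compound 0.25 mg/kg i.p. or DMSO every other day. At endpoint, tumours were formalin-fixed and paraffin-embedded, and 5 micron sections were cut. Sections were stained for Ki-67 (proliferation) or by TUNEL (apoptosis). Ki-67 was scored as the average number of positive cells per high-power field by image analysis.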

CC[C@H](C)[C@@H]1C(=O)N2CCC[C@@H]2C(=O)O[C@H](C(C)(C)C)C[C@@H](C)C[C@@H](O)C(C)(C)C2=N[C@H](CCC(=O)N[C@@H](Cc3ccc(OC)cc3)C(=O)N(C)[C@@H](C)C(=O)N1C)CS2 [Apra S10, apratoxin S10]
concentration required to achieve the maximal response [1]: around 50 nM | concentration required to achieve the maximal response (minimum effective concentration) [1]: ~40 ng/mL | AUC (area under the concentration-time curve to infinity) ([2]; Brain, IP): 3067 ng·h/mL | AUCt (area under the concentration-time curve) ([2]; Brain, IP): 727 ng·h/mL | CL/F (clearance) ([2]; Brain, IP): 5.43 mL/min/kg | Cmax (peak concentration) ([2]; Brain, IP): 18 ng/mL | Ke (elimination rate constant) ([2]; Brain, IP): 0.006 h⁻¹ | MRT (mean residence time) ([2]; Brain, IP): 170.68 h | Tmax (time to peak concentration) ([2]; Brain, IP): 0.17 h | Vz/F (volume of distribution) ([2]; Brain, IP): 55.015 L/kg | t1/2 (half-life) ([2]; Brain, IP): 116.95 h | AUC (area under the concentration-time curve to infinity) ([2]; Brain, IV): 2442 ng·h/mL | AUCt (area under the concentration-time curve) ([2]; Brain, IV): 874 ng·h/mL | CL/F (clearance) ([2]; Brain, IV): 6.82 mL/min/kg | Cmax (peak concentration) ([2]; Brain, IV): 63 ng/mL | Ke (elimination rate constant) ([2]; Brain, IV): 0.009 h⁻¹ | MRT (mean residence time) ([2]; Brain, IV): 110.88 h | Tmax (time to peak concentration) ([2]; Brain, IV): 0.17 h | Vz/F (volume of distribution) ([2]; Brain, IV): 46.571 L/kg | t1/2 (half-life) ([2]; Brain, IV): 78.84 h | AUC (area under the concentration-time curve to infinity) ([2]; Kidney, IP): 5559 ng·h/mL | AUCt (area under the concentration-time curve) ([2]; Kidney, IP): 4508 ng·h/mL | CL/F (clearance) ([2]; Kidney, IP): 3 mL/min/kg | Cmax (peak concentration) ([2]; Kidney, IP): 403 ng/mL | Ke (elimination rate constant) ([2]; Kidney, IP): 0.036 h⁻¹ | MRT (mean residence time) ([2]; Kidney, IP): 25.57 h | Tmax (time to peak concentration) ([2]; Kidney, IP): 1.00 h | Vz/F (volume of distribution) ([2]; Kidney, IP): 5.02 L/kg | t1/2 (half-life) ([2]; Kidney, IP): 19.34 h | AUC (area under the concentration-time curve to infinity) ([2]; Kidney, IV): 3345 ng·h/mL | AUCt (area under the concentration-time curve) ([2]; Kidney, IV): 3285 ng·h/mL | CL/F (clearance) ([2]; Kidney, IV): 4.98 mL/min/kg | Cmax (peak concentration) ([2]; Kidney, IV): 753 ng/mL | Ke (elimination rate constant) ([2]; Kidney, IV): 0.077 h⁻¹ | MRT (mean residence time) ([2]; Kidney, IV): 9.34 h | Tmax (time to peak concentration) ([2]; Kidney, IV): 0.17 h | Vz/F (volume of distribution) ([2]; Kidney, IV): 3.892 L/kg | t1/2 (half-life) ([2]; Kidney, IV): 9.03 h | AUC (area under the concentration-time curve to infinity) ([2]; Liver, IP): 7951 ng·h/mL | AUCt (area under the concentration-time curve) ([2]; Liver, IP): 7485 ng·h/mL | CL/F (clearance) ([2]; Liver, IP): 2.1 mL/min/kg | Cmax (peak concentration) ([2]; Liver, IP): 945 ng/mL | Ke (elimination rate constant) ([2]; Liver, IP): 0.067 h⁻¹ | MRT (mean residence time) ([2]; Liver, IP): 12.77 h | Tmax (time to peak concentration) ([2]; Liver, IP): 0.17 h | Vz/F (volume of distribution) ([2]; Liver, IP): 1.865 L/kg | t1/2 (half-life) ([2]; Liver, IP): 10.28 h | AUC (area under the concentration-time curve to infinity) ([2]; Liver, IV): 6560 ng·h/mL | AUCt (area under the concentration-time curve) ([2]; Liver, IV): 6095 ng·h/mL | CL/F (clearance) ([2]; Liver, IV): 2.53 mL/min/kg | Cmax (peak concentration) ([2]; Liver, IV): 1127 ng/mL | Ke (elimination rate constant) ([2]; Liver, IV): 0.056 h⁻¹ | MRT (mean residence time) ([2]; Liver, IV): 14.08 h | Tmax (time to peak concentration) ([2]; Liver, IV): 0.17 h | Vz/F (volume of distribution) ([2]; Liver, IV): 2.741 L/kg | t1/2 (half-life) ([2]; Liver, IV): 12.46 h | AUC (area under the concentration-time curve to infinity) ([2]; Lung, IP): 3310 ng·h/mL | AUCt (area under the concentration-time curve) ([2]; Lung, IP): 2321 ng·h/mL | CL/F (clearance) ([2]; Lung, IP): 5.03 mL/min/kg | Cmax (peak concentration) ([2]; Lung, IP): 210 ng/mL | Ke (elimination rate constant) ([2]; Lung, IP): 0.023 h⁻¹ | MRT (mean residence time) ([2]; Lung, IP): 38.38 h | Tmax (time to peak concentration) ([2]; Lung, IP): 0.17 h | Vz/F (volume of distribution) ([2]; Lung, IP): 13.044 L/kg | t1/2 (half-life) ([2]; Lung, IP): 29.93 h | AUC (area under the concentration-time curve to infinity) ([2]; Lung, IV): 2768 ng·h/mL | AUCt (area under the concentration-time curve) ([2]; Lung, IV): 2273 ng·h/mL | CL/F (clearance) ([2]; Lung, IV): 6.02 mL/min/kg | Cmax (peak concentration) ([2]; Lung, IV): 329 ng/mL | Ke (elimination rate constant) ([2]; Lung, IV): 0.041 h⁻¹ | MRT (mean residence time) ([2]; Lung, IV): 24.55 h | Tmax (time to peak concentration) ([2]; Lung, IV): 0.17 h | Vz/F (volume of distribution) ([2]; Lung, IV): 8.837 L/kg | t1/2 (half-life) ([2]; Lung, IV): 16.95 h | AUC (area under the concentration-time curve to infinity) ([2]; Pancreas, IP): 60205 ng·h/mL | AUCt (area under the concentration-time curve) ([2]; Pancreas, IP): 54532 ng·h/mL | CL/F (clearance) ([2]; Pancreas, IP): 0.283 mL/min/kg | Cmax (peak concentration) ([2]; Pancreas, IP): 2883 ng/mL | Ke (elimination rate constant) ([2]; Pancreas, IP): 0.051 h⁻¹ | MRT (mean residence time) ([2]; Pancreas, IP): 17.46 h | Tmax (time to peak concentration) ([2]; Pancreas, IP): 3.00 h | Vz/F (volume of distribution) ([2]; Pancreas, IP): 0.323 L/kg | t1/2 (half-life) ([2]; Pancreas, IP): 13.49 h | AUC (area under the concentration-time curve to infinity) ([2]; Pancreas, IV): 49289 ng·h/mL | AUCt (area under the concentration-time curve) ([2]; Pancreas, IV): 45982 ng·h/mL | CL/F (clearance) ([2]; Pancreas, IV): 0.333 mL/min/kg | Cmax (peak concentration) ([2]; Pancreas, IV): 2348 ng/mL | Ke (elimination rate constant) ([2]; Pancreas, IV): 0.059 h⁻¹ | MRT (mean residence time) ([2]; Pancreas, IV): 14.80 h | Tmax (time to peak concentration) ([2]; Pancreas, IV): 8.00 h | Vz/F (volume of distribution) ([2]; Pancreas, IV): 0.342 L/kg | t1/2 (half-life) ([2]; Pancreas, IV): 11.70 h | AUC (area under the concentration-time curve to infinity) ([2]; Plasma, IP): 1292 ng·h/mL | AUCt (area under the concentration-time curve) ([2]; Plasma, IP): 1251 ng·h/mL | CL/F (clearance) ([2]; Plasma, IP): 12.9 mL/min/kg | Cmax (peak concentration) ([2]; Plasma, IP): 775 ng/mL | Ke (elimination rate constant) ([2]; Plasma, IP): 0.082 h⁻¹ | MRT (mean residence time) ([2]; Plasma, IP): 6.54 h | Tmax (time to peak concentration) ([2]; Plasma, IP): 0.17 h | Vz/F (volume of distribution) ([2]; Plasma, IP): 9.49 L/kg | t1/2 (half-life) ([2]; Plasma, IP): 8.50 h | AUC (area under the concentration-time curve to infinity) ([2]; Plasma, IV): 1303 ng·h/mL | AUCt (area under the concentration-time curve) ([2]; Plasma, IV): 1287 ng·h/mL | CL/F (clearance) ([2]; Plasma, IV): 12.8 mL/min/kg | Cmax (peak concentration) ([2]; Plasma, IV): 1072 ng/mL | Ke (elimination rate constant) ([2]; Plasma, IV): 0.089 h⁻¹ | MRT (mean residence time) ([2]; Plasma, IV): 4.20 h | Tmax (time to peak concentration) ([2]; Plasma, IV): 0.17 h | Vz/F (volume of distribution) ([2]; Plasma, IV): 8.616 L/kg | t1/2 (half-life) ([2]; Plasma, IV): 7.78 h | AUC (area under the concentration-time curve to infinity) ([2]; Salivary gland, IP): 19233 ng·h/mL | AUCt (area under the concentration-time curve) ([2]; Salivary gland, IP): 13009 ng·h/mL | CL/F (clearance) ([2]; Salivary gland, IP): 0.867 mL/min/kg | Cmax (peak concentration) ([2]; Salivary gland, IP): 556 ng/mL | Ke (elimination rate constant) ([2]; Salivary gland, IP): 0.024 h⁻¹ | MRT (mean residence time) ([2]; Salivary gland, IP): 41.75 h | Tmax (time to peak concentration) ([2]; Salivary gland, IP): 3.00 h | Vz/F (volume of distribution) ([2]; Salivary gland, IP): 2.2 L/kg | t1/2 (half-life) ([2]; Salivary gland, IP): 29.33 h | AUC (area under the concentration-time curve to infinity) ([2]; Salivary gland, IV): 26182 ng·h/mL | AUCt (area under the concentration-time curve) ([2]; Salivary gland, IV): 23604 ng·h/mL | CL/F (clearance) ([2]; Salivary gland, IV): 0.633 mL/min/kg | Cmax (peak concentration) ([2]; Salivary gland, IV): 1258 ng/mL | Ke (elimination rate constant) ([2]; Salivary gland, IV): 0.048 h⁻¹ | MRT (mean residence time) ([2]; Salivary gland, IV): 19.56 h | Tmax (time to peak concentration) ([2]; Salivary gland, IV): 1.00 h | Vz/F (volume of distribution) ([2]; Salivary gland, IV): 0.797 L/kg | t1/2 (half-life) ([2]; Salivary gland, IV): 14.46 h | AUC (area under the concentration-time curve to infinity) ([2]; Spleen, IP): 6586 ng·h/mL | AUCt (area under the concentration-time curve) ([2]; Spleen, IP): 5011 ng·h/mL | CL/F (clearance) ([2]; Spleen, IP): 2.53 mL/min/kg | Cmax (peak concentration) ([2]; Spleen, IP): 253 ng/mL | Ke (elimination rate constant) ([2]; Spleen, IP): 0.031 h⁻¹ | MRT (mean residence time) ([2]; Spleen, IP): 31.38 h | Tmax (time to peak concentration) ([2]; Spleen, IP): 0.17 h | Vz/F (volume of distribution) ([2]; Spleen, IP): 4.868 L/kg | t1/2 (half-life) ([2]; Spleen, IP): 22.22 h | AUC (area under the concentration-time curve to infinity) ([2]; Spleen, IV): 6838 ng·h/mL | AUCt (area under the concentration-time curve) ([2]; Spleen, IV): 4686 ng·h/mL | CL/F (clearance) ([2]; Spleen, IV): 2.43 mL/min/kg | Cmax (peak concentration) ([2]; Spleen, IV): 195 ng/mL | Ke (elimination rate constant) ([2]; Spleen, IV): 0.027 h⁻¹ | MRT (mean residence time) ([2]; Spleen, IV): 38.00 h | Tmax (time to peak concentration) ([2]; Spleen, IV): 8.00 h | Vz/F (volume of distribution) ([2]; Spleen, IV): 5.353 L/kg | t1/2 (half-life) ([2]; Spleen, IV): 25.37 h | number of cells undergoing apoptosis (TUNEL) [3]: no difference

From publication PMC6360136 (Investigational new drugs, 2018)
